High-throughput results: PubChem, several laboratories
N-glyco inh: N-linked glycosylation inhibition; D54 ERlucT glycosylation luciferase reporter, 24 h; percent of 100 nM tunicamycin response; reporter increase, % at 12.5 µM; 360,000 compounds, 0.23% hits;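 active means mean luciferase reporter signal, scaled so untreated is 0 and the glycosylation-blocking control 100, at or above a set limit in every replicate; inconclusive means mean reaches the limit but not every replicate does; inactive means mean below the limit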;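 further: luciferase carries N-glycosylation sites so blocking glycosylation raises the light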
Vif imaging: inhibitors of HIV Vif; HEK293T cells, Vif self-association by quenched fluorescence, imaging, 24 h; inhibition, % at 7.49 µM; 340,000 compounds, 0.35% hits; in the data active means inhibition above about 50%, passing the limit was not always enough; inconclusive means no clear call, values can overlap the other calls; inactive means below about 31%
UCH37 DUB inh: human UCH37 deubiquitinating enzyme inhibition; Q9Y5K5; purified proteasome/UCH37, Ub-AMC cleavage fluorescence; inhibition, % (test concentration not listed); 330,000 compounds, 0.33% hits;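 active means mean inhibition over replicate wells above about 20%, limit read from the data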
Target sequence (Q9Y5K5 whole entry, looked up): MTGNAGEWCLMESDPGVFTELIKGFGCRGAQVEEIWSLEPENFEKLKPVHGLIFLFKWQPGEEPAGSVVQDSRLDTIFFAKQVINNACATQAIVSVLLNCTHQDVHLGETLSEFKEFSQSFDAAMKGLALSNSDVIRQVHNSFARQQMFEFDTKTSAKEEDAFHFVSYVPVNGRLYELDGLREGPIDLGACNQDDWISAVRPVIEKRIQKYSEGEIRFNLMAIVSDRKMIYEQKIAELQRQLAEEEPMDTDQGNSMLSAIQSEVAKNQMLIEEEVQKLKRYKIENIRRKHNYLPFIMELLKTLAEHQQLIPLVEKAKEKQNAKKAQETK
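Material: human UCH37 enzyme supplied as purified proteasome complex / Amount: 0.15 nM proteasome as dispensed / Buffer or medium: pH 7.4 Tris-HCl (50 mM) with ovalbumin, ATP-MgCl2, DTT / Times: preincubation 30 min, reaction 25 min, room temperature / Technique: AMC fluorescence from Ub-AMC cleavage, excitation 355 nm, emission 460 nm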
MsrA act: activates bovine MsrA enzyme; AID 602163; 360,000 compounds, 0.3% hits; purified bovine MsrA, absorbance read-out; activation, % at 10.6 µM; in the data active means activation above about 7.5%
aDG glyco up: increases alpha dystroglycan glycosylation; Pro5-aDG cells, alpha-DG glycosylation AlphaScreen (IIH6); 0% Pro5, 100% B10-LARGE cell signal; activation, % at 10 µM; 360,000 compounds, 0.22% hits; AID 624168;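 active means activation of at least 8% versus controls, or a plate z-score of at least 8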;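 further: Pro5 are CHO cells carrying HIG-tagged alpha-DG that lacks glycosylation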
MsrA inh: inhibits bovine methionine sulfoxide reductase A | AID 651718 | 360,000 compounds, 0.75% hits | inhibition, % at 15.5 µM | purified bovine MsrA, absorbance read-out
UCH37 confirm: confirmation of human UCH37 deubiquitinating enzyme inhibitors; 480 compounds, 27% hits; shares compounds with UCH37 DUB inh; inhibition, % at 20 µM; Proteasome-bound UCH37, Ub-AMC cleavage fluorescence;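 active means average inhibition over replicates above about 50%, so the earlier screening hit is confirmed, limit read from the data; inactive means the rest, counted as false positives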;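 further: based on cleavage rate fitted by regression over a 30 min kinetic read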
MsrA act confirm: bovine methionine sulfoxide reductase A activation confirmed; purified bovine MsrA, absorbance read-out; activation, % at 10.6 µM; 1,000 compounds, 12% hits; shares compounds with MsrA act; in the data active means activation above about 4%;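 further: enzyme coupled to thioredoxin and thioredoxin reductase with NADPH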
MsrA inh confirm: bovine MsrA inhibition, confirmed; shares compounds with MsrA inh; purified bovine MsrA, absorbance read-out; inhibition, % at 15.5 µM; 2,300 compounds, 41% hits; AID 651822;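 further: coupled to thioredoxin reductase with NADPH and selenocystamine and DMSO as substrate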
Hits are given with their value; n = inactive; u = inconclusive; x = no result shown. A selection: hits, their analogues and other compounds. The true share with any hit is near 1.9%. Unless noted, no stated cut-off is given here; in the data, active means inhibition above about 4.5%; inactive means the rest.

SMILES | N-glyco inh | Vif imaging | UCH37 DUB inh | MsrA act | aDG glyco up | MsrA inh | UCH37 confirm | others
COc1ccc(S(=O)(=O)N2CCOCC2)cc1NC(=O)COC(=O)c1ccc([N+](=O)[O-])s1 | n | u | 62.4 | 19.8 | n | x | n | MsrA act confirm=10.7
Cc1ccc(Oc2ccc(C=NO)cn2)cc1 | x | x | n | x | x | x | x
CO[C@H]1/C=C/O[C@@]2(C)Oc3c(C)c(O)c4c(O)c(c(C=NN5CCN(C)CC5)c(O)c4c3C2=O)NC(=O)/C(C)=C\C=C\[C@H](C)[C@H](O)[C@@H](C)[C@@H](O)[C@@H](C)[C@H](OC(C)=O)[C@@H]1C | n | n | n | n | n | n | x
COc1cc2c(cc1OC)C(c1ccccc1)N(C(=O)CSCC(=O)O)CC2 (stereo unspecified) | n | n | n | n | n | n | x
O=S(=O)(Nc1cc(Sc2ncn[nH]2)c(O)c2ccccc12)c1ccccc1 | n | n | 38.0 | 13.9 | n | 63.4 | 69.5 | MsrA act confirm=n;MsrA inh confirm=n
CC1=C(C#N)C(C=NOCc2ccc(Cl)cc2)CC(=O)N1 (stereo unspecified) | x | x | n | x | x | x | x
Cc1ccc(CSCC(=O)NN=Cc2sccc2C)cc1 | x | x | n | x | x | x | x
COC(=O)C1=C(C(=O)OC)[C@@H]2N(C)c3ccccc3[C@@]23C[C@@H](C(=O)OC)N(C(=O)CC(C)C)C3=N1 | n | x | 42.4 | n | n | n | n
S=c1[nH]nc(COc2ccccc2)n1N=Cc1c(Cl)cccc1Cl | x | x | n | x | x | x | x
CCCCC#Cc1cncc(C(=O)NN=Cc2cccc(OC)c2)c1 | x | x | n | x | x | x | x
O=C(O)c1ccc(S(=O)(=O)/N=C2\C=C(Nc3ccccc3F)C(=O)c3ccccc32)cc1 | n | n | 93.3 | n | n | 45.6 | 98.6 | MsrA inh confirm=47.2
O=C1CS/C(=N/N=Cc2cccs2)N1 | x | x | n | x | x | x | x
N#C/C(=C\c1ccc(N2CCCCC2)o1)C(N)=O | n | x | 30.5 | n | n | n | n
O=C(COC(=O)c1ccc([N+](=O)[O-])s1)NCc1ccccc1 | n | n | 38.9 | 8.4 | n | n | n | MsrA act confirm=n
Cn1c(N=Cc2cc(Cl)ccc2O)nc2ccccc21 | x | x | n | x | x | x | x
COc1ccc(C(=O)CSc2nnc(-c3cc(C)on3)o2)cc1 | n | n | n | n | n | n | x
O=C1C=C(Nc2ccccc2O)c2ccccc2C1=O | n | n | 81.2 | 9.3 | 12.5 | n | 84.8 | MsrA act confirm=6.1
CNC1=C(N(C(C)=O)c2ccc(Br)cc2)C(=O)c2ccccc2C1=O | n | n | 50.7 | n | 8.7 | 36.4 | 74.4 | MsrA inh confirm=5.5
COc1cc(-c2nc3cnccn3c2Nc2ccccc2)ccc1O | n | n | n | n | n | n | x
CC(C)=CCCC1=CCC(C=NNC(N)=O)C(C)C1 (stereo unspecified) | x | x | n | x | x | x | x
COc1cc(C2C(C(=O)c3ccc(C)o3)=C(O)C(=O)N2c2cc(C)on2)ccc1O (stereo unspecified) | n | n | 46.4 | n | n | n | n
CCCC(=O)Nc1ccc(C(=O)NN=Cc2ccc[nH]2)cc1 | x | x | n | x | x | x | x
COc1cc(Cl)c(NC2=CC(=O)C(=O)c3ccccc32)c(OC)c1 | n | n | 53.5 | n | n | n | n
Cc1ccc(N2CC(C(=O)NCCC3=CCCCC3)CC2=O)cc1 (stereo unspecified) | n | n | 40.9 | n | n | n | 55.4
Cc1ccc(C(=O)NN=Cc2ccc(-c3cccc(C(F)(F)F)c3)o2)cn1 | x | x | n | x | x | x | x
SMILES | N-glyco inh | Vif imaging | UCH37 DUB inh | MsrA act | aDG glyco up | MsrA inh | UCH37 confirm | others
CCC(=NNC(=O)C1CCCC1)c1ccc(Br)cc1 | x | x | n | x | x | x | x
Cc1cccc(C)c1NC(=O)COC(=O)c1ccc([N+](=O)[O-])o1 | n | n | 28.7 | n | n | n | n
O=[N+]([O-])c1ccc(O)c(C=NNc2ccc(S(=O)(=O)O)cc2)c1 | n | n | 25.5 | n | n | 5.3 | n | MsrA inh confirm=6.2
CC(=O)N(/C=C1\SC(=S)N(c2ccccc2)C1=O)c1ccccc1 | n | n | n | n | n | n | x
Cc1cc(NCCCOC(C)C)n2c(nc3ccccc32)c1C#N | n | n | n | n | n | n | x
COc1cc(CN2CCc3ccccc3C2)cc([N+](=O)[O-])c1O | n | n | n | n | n | n | x
CCOc1cc(/C=C2\C(=O)ON=C2c2ccccc2)cc(Br)c1O | n | x | n | n | n | n | x
O=C1C=C(NCc2ccccc2)c2ccccc2C1=O | n | n | 53.1 | 9.4 | 8.7 | n | n | MsrA act confirm=8.9
NC1=C(Br)C(=O)c2ccccc2C1=O | n | n | 34.3 | 9.7 | 3.9 | n | n | MsrA act confirm=9.4
CC[C@]1(c2cccc(C)c2)C(=O)N(C(=O)OC)N1C(=O)OC | n | n | 35.4 | n | n | n | n
O=C1C(N2CCOCC2)=C(n2nnc3ccccc32)C(=O)c2ccccc21 | n | x | 72.3 | n | n | 70.7 | 87.6 | MsrA inh confirm=69.0
O=C1C(Nc2cccc(O)c2)=C(N2CCCCC2)C(=O)c2ccccc21 | n | n | 30.5 | n | n | 14.4 | n | MsrA inh confirm=n
C[n+]1ccc(C=NNc2nc(Cl)c(C#N)c(Cl)c2Cl)cc1 | x | x | 25.1 | x | x | x | n
O=C(COC(=O)c1ccc([N+](=O)[O-])s1)Nc1ccccc1 | n | n | 59.5 | 22.5 | n | n | n | MsrA act confirm=10.6
O=C(OCc1nnc(-c2ccccc2)o1)c1ccc([N+](=O)[O-])s1 | n | n | 79.8 | 18.0 | n | 9.3 | n | MsrA act confirm=24.1;MsrA inh confirm=7.2
O=C(C=Cc1ccccn1)c1ccccc1O | n | n | n | n | n | n | x
O=C(COC(=O)c1ccc([N+](=O)[O-])s1)Nc1ccc(F)cc1 | n | n | 66.7 | 19.6 | n | n | 77.1 | MsrA act confirm=9.1
O=C(O)c1cccc(NC2=C(Cl)C(=O)c3ccccc3C2=O)c1 | n | n | 46.0 | n | n | 4.9 | n | MsrA inh confirm=n
CCCC(=NNC(=O)c1nnn(-c2nonc2N)c1CN1CCCCC1)c1ccccc1 | x | x | n | x | x | x | x
O=C(O)CC1S/C(=N/N=C/C=C/c2ccccc2)NC1=O (stereo unspecified) | n | n | 25.5 | n | n | 9.2 | n | MsrA inh confirm=7.8
Cc1ccc(CN2CCN(N=Cc3ccc(N(C)C)cc3)CC2)cc1 | x | x | n | x | x | x | x
O=C(COC(=O)c1ccc([N+](=O)[O-])s1)Nc1cccc(S(=O)(=O)NC2=NCCCCC2)c1 | n | n | 62.2 | 9.8 | n | n | n | MsrA act confirm=4.4
O=[N+]([O-])c1ccccc1C=NN1CCN(c2ccccn2)CC1 | x | x | n | x | x | x | x
CCCc1c(C(=O)NN=Cc2ccc(C)s2)nnn1-c1nonc1N | x | x | n | x | x | x | x
Cc1ccccc1NC1=C/C(=N\S(=O)(=O)c2cccs2)c2ccccc2C1=O | n | n | 78.0 | n | n | 16.0 | n | MsrA inh confirm=29.3
CN(C)/C=C1/NC(=S)NC1=O | n | n | 27.2 | n | n | 5.5 | n | MsrA inh confirm=6.7
Cc1ccc(S(=O)(=O)NN=Cc2ccc(OCC(=O)N3CCOCC3)cc2)cc1 | x | x | n | x | x | x | x
